Several values for one entry are separate records, joined by “and”; a condition that tells them apart may be missing. Equal entries are not always repeated.
System: U2OS
Assay: Multiplex assay against U2OS
Type: toxicity, cell-based
Details: human
Outline: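 Live cells were stained at seeding with Hoechst33342, BioTracker Green Microtubule Cytoskeleton Dye, MitoTracker Red and Annexin V Alexa Fluor 680, then imaged on a CQ1 microscope at 37°C and 5% CO2 after compound addition. CellPathfinder machine-learning gating split cells into Hoechst high-intensity objects or normal cells. Normal cells were split into healthy, pyknosed or fragmented nuclei, and pyknosed cells into mitotic or apoptotic. Tubulin, mitochondrial-mass and membrane-permeability phenotypes are per cents of healthy-nucleus cells.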

[1] = 12 h, 1 µM, compound concentration 1 uM
[2] = 12 h, 10 µM, compound concentration 10 uM
[3] = 24 h, 1 µM, compound concentration 1 uM
[4] = 24 h, 10 µM, compound concentration 10 uM
[5] = 48 h, 1 µM, compound concentration 1 uM
[6] = 48 h, 10 µM, compound concentration 10 uM

CNC[C@H](O)c1ccc(O)c(O)c1 [EPINEPHRINE]
Population Apoptotic (%) [1]: 88% and 80%
Population Fragmented Nuclei (%) [1]: 35% and 17%
Population Healthy Nuclei (%) [1]: 56% and 77%
Population Hoechst High Intensity Objects (%) [1]: 2% and 0%
Population Membrane Permeable-Phenotype (%) [1]: 5% and 7%
Population Mitochondria Different-Phenotype (%) [1]: 1% and 2%
Population Mitotic Cells (%) [1]: 11% and 20%
Population Normal (%) [1]: 97% and 100%
Population Pyknosed Nuclei (%) [1]: 7% and 5%
Population Tubulin-Different-Phenotype (%) [1]: 2% and 4%
Total Cell Count [1]: 229 and 92
Population Apoptotic (%) [2]: 92% and 86%
Population Fragmented Nuclei (%) [2]: 41% and 33%
Population Healthy Nuclei (%) [2]: 45% and 50%
Population Hoechst High Intensity Objects (%) [2]: 6% and 9%
Population Membrane Permeable-Phenotype (%) [2]: 7% and 6%
Population Mitochondria Different-Phenotype (%) [2]: 1% and 2%
Population Mitotic Cells (%) [2]: 8% and 13%
Population Normal (%) [2]: 93% and 90%
Population Pyknosed Nuclei (%) [2]: 13% and 15%
Population Tubulin-Different-Phenotype (%) [2]: 4% and 6%
Total Cell Count [2]: 199 and 105
Population Apoptotic (%) [3]: 84% and 75%
Population Fragmented Nuclei (%) [3]: 28% and 19%
Population Healthy Nuclei (%) [3]: 64% and 68%
Population Hoechst High Intensity Objects (%) [3]: 2%
Population Membrane Permeable-Phenotype (%) [3]: 6% and 7%
Population Mitochondria Different-Phenotype (%) [3]: 1% and 5%
Population Mitotic Cells (%) [3]: 15% and 25%
Population Normal (%) [3]: 97%
Population Pyknosed Nuclei (%) [3]: 7% and 11%
Population Tubulin-Different-Phenotype (%) [3]: 2% and 1%
Total Cell Count [3]: 278 and 105
Population Apoptotic (%) [4]: 94% and 100%
Population Fragmented Nuclei (%) [4]: 39% and 31%
Population Healthy Nuclei (%) [4]: 50% and 45%
Population Hoechst High Intensity Objects (%) [4]: 9% and 11%
Population Membrane Permeable-Phenotype (%) [4]: 11% and 2%
Population Mitochondria Different-Phenotype (%) [4]: 5% and 0%
Population Mitotic Cells (%) [4]: 5% and 0%
Population Normal (%) [4]: 90% and 88%
Population Pyknosed Nuclei (%) [4]: 10% and 22%
Population Tubulin-Different-Phenotype (%) [4]: 6% and 2%
Total Cell Count [4]: 195 and 96
Population Apoptotic (%) [5]: 87% and 92%
Population Fragmented Nuclei (%) [5]: 24% and 18%
Population Healthy Nuclei (%) [5]: 66% and 72%
Population Hoechst High Intensity Objects (%) [5]: 0%
Population Membrane Permeable-Phenotype (%) [5]: 9% and 4%
Population Mitochondria Different-Phenotype (%) [5]: 5% and 3%
Population Mitotic Cells (%) [5]: 12% and 7%
Population Normal (%) [5]: 99%
Population Pyknosed Nuclei (%) [5]: 9%
Population Tubulin-Different-Phenotype (%) [5]: 4% and 2%
Total Cell Count [5]: 333 and 150
Population Apoptotic (%) [6]: 92% and 94%
Population Fragmented Nuclei (%) [6]: 41% and 36%
Population Healthy Nuclei (%) [6]: 44% and 40%
Population Hoechst High Intensity Objects (%) [6]: 10% and 17%
Population Membrane Permeable-Phenotype (%) [6]: 15% and 24%
Population Mitochondria Different-Phenotype (%) [6]: 8% and 13%
Population Mitotic Cells (%) [6]: 7% and 5%
Population Normal (%) [6]: 89% and 82%
Population Pyknosed Nuclei (%) [6]: 14% and 23%
Population Tubulin-Different-Phenotype (%) [6]: 10% and 13%
Total Cell Count [6]: 215 and 87

CN[C@@H](C)C(=O)N[C@H](C(=O)N1CCC[C@H]1C(=O)Nc1snnc1-c1ccccc1)C1CCCCC1 [GDC-0152]
Population Apoptotic (%) [1]: 60% and 89%
Population Fragmented Nuclei (%) [1]: 25% and 21%
Population Healthy Nuclei (%) [1]: 61% and 60%
Population Hoechst High Intensity Objects (%) [1]: 5% and 11%
Population Membrane Permeable-Phenotype (%) [1]: 51% and 50%
Population Mitochondria Different-Phenotype (%) [1]: 24% and 38%
Population Normal (%) [1]: 94% and 88%
Population Pyknosed Nuclei (%) [1]: 13% and 17%
Population Tubulin-Different-Phenotype (%) [1]: 47% and 52%
Total Cell Count [1]: 176 and 121
Population Apoptotic (%) [2]: 72% and 70%
Population Fragmented Nuclei (%) [2]: 39% and 18%
Population Healthy Nuclei (%) [2]: 44% and 65%
Population Hoechst High Intensity Objects (%) [2]: 4% and 5%
Population Membrane Permeable-Phenotype (%) [2]: 65% and 73%
Population Mitochondria Different-Phenotype (%) [2]: 61% and 70%
Population Mitotic Cells (%) [2]: 27% and 29%
Population Normal (%) [2]: 95% and 94%
Population Pyknosed Nuclei (%) [2]: 16% and 15%
Population Tubulin-Different-Phenotype (%) [2]: 76% and 91%
Total Cell Count [2]: 208 and 114
Population Apoptotic (%) [3]: 72% and 85%
Population Fragmented Nuclei (%) [3]: 21% and 34%
Population Healthy Nuclei (%) [3]: 55% and 44%
Population Hoechst High Intensity Objects (%) [3]: 5% and 8%
Population Membrane Permeable-Phenotype (%) [3]: 20% and 25%
Population Mitochondria Different-Phenotype (%) [3]: 18% and 28%
Population Mitotic Cells (%) [3]: 27% and 14%
Population Normal (%) [3]: 94% and 91%
Population Pyknosed Nuclei (%) [3]: 23% and 21%
Population Tubulin-Different-Phenotype (%) [3]: 19% and 27%
Total Cell Count [3]: 196 and 144
Population Apoptotic (%) [4]: 68% and 92%
Population Fragmented Nuclei (%) [4]: 36% and 20%
Population Healthy Nuclei (%) [4]: 43% and 40%
Population Hoechst High Intensity Objects (%) [4]: 3% and 10%
Population Membrane Permeable-Phenotype (%) [4]: 53% and 59%
Population Mitochondria Different-Phenotype (%) [4]: 59% and 65%
Population Normal (%) [4]: 96% and 89%
Population Pyknosed Nuclei (%) [4]: 20% and 38%
Population Tubulin-Different-Phenotype (%) [4]: 59% and 81%
Total Cell Count [4]: 220 and 121
Population Apoptotic (%) [5]: 93% and 88%
Population Fragmented Nuclei (%) [5]: 35%
Population Healthy Nuclei (%) [5]: 32% and 30%
Population Hoechst High Intensity Objects (%) [5]: 8%
Population Membrane Permeable-Phenotype (%) [5]: 16% and 38%
Population Mitochondria Different-Phenotype (%) [5]: 12% and 17%
Population Mitotic Cells (%) [5]: 6% and 11%
Population Normal (%) [5]: 91%
Population Pyknosed Nuclei (%) [5]: 32% and 34%
Population Tubulin-Different-Phenotype (%) [5]: 9% and 27%
Total Cell Count [5]: 246 and 170
Population Apoptotic (%) [6]: 100% and 98%
Population Fragmented Nuclei (%) [6]: 47% and 45%
Population Healthy Nuclei (%) [6]: 22% and 8%
Population Hoechst High Intensity Objects (%) [6]: 11% and 14%
Population Membrane Permeable-Phenotype (%) [6]: 39% and 80%
Population Mitochondria Different-Phenotype (%) [6]: 39% and 50%
Population Mitotic Cells (%) [6]: 0% and 1%
Population Normal (%) [6]: 88% and 85%
Population Pyknosed Nuclei (%) [6]: 29% and 45%
Population Tubulin-Different-Phenotype (%) [6]: 43% and 80%
Total Cell Count [6]: 246 and 138

Reference: ChEMBL document CHEMBL5724801, “EUbOPEN Chemogenomics Library - Multiplex” (2024)
